Bioassay records as filed in PubChem BioAssay.
In the library only some 3.2% were active in any assay of this set; here they are far more common.
HTRA1 inhibitor – inhibitors of human serine peptidase HTRA1; recombinant HTRA1, FP-rhodamine activity-based probe, fluorescence polarization; inhibition, % at 5.96 µM; actives 0.5% (n = 340,000); Q92743; in the data active means inhibition above about 36%;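 further: 0% = enzyme with DMSO and 100% = wells lacking enzyme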
PRMT1 inh – PRMT1 (human) inhibition, primary screen; Q99873; recombinant PRMT1, activity-based probe fluorescence polarization; inhibition, % at 2.79 µM; actives 1.3% (n = 370,000); AID 652257;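 active means inhibition above about 21% made by adding two undisclosed values, limit read from the data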
rCAG binder – r(CAG) repeat RNA binding; TO-PRO-1 dye displacement fluorescence; inhibition, % at 3 µM; actives 1.3% (n = 370,000);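 active means inhibition above the plate cutoff, the mean of all test compounds on that plate plus 3 SD, cut at about 35% in these data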;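 further: 0% = DMSO alone and 100% = 100 µM mitoxantrone as full dye displacement; higher means more dye released from RNA so lower well fluorescence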
DAGLB inh – diacylglycerol lipase beta (human) inhibition | HEK293T DAGLB membrane lysate, EnzChek fluorogenic substrate | actives 0.059% (n = 340,000) | inhibition, % at 5.17 µM; in the data active means inhibition above about 34%;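 further: 0% = enzyme with vehicle and 100% = wells lacking enzyme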
ABHD4 inh – inhibits mouse alpha/beta hydrolase domain 4. purified mABHD4, FP-Rh probe fluorescence polarization. inhibition, % at 8.92 µM. actives 0.54% (n = 370,000). AID 720543;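 active means inhibition exceeding the mean over every tested compound plus 3 SD, cut at about 30% in these data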;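 further: 0% = plate median of compound wells and 100% = S159A mutant with DMSO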
Target sequence (Q8VD66 whole entry, looked up, the tested form may be a part): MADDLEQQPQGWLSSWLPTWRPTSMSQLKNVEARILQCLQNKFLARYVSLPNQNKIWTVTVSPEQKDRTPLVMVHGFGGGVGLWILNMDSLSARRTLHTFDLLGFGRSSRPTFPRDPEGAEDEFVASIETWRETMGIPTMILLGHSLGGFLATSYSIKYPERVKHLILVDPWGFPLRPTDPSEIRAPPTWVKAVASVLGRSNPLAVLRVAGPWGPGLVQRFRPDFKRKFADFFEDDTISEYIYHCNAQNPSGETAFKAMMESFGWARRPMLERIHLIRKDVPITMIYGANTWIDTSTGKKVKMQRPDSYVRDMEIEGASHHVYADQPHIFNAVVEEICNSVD
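Test system: mouse ABHD4 enzyme, wild type. Reagent: FP-Rh fluorescent activity-based probe, added after compound pre-incubation. Timing: pre-incubation 45 min, probe exposure 60 min, at 25 °C. Technique: FP readout, ex 525 nm / em 598 nm. Benchmarks: high control S159A mutant with DMSO, low control median of compound wells.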
LEDGF integ inh – blocks HIV-1 LEDGF/p75-dependent DNA integration | actives 0.64% (n = 370,000) | TR-FRET IN-LEDGF/p75 DNA integration, Eu/Cy5 | inhibition, % at 3.7 µM;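 active means inhibition above the screen-wide mean plus 3 SD, cut at about 13% in these data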;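 further: signal is the Cy5 over europium emission ratio at 671 and 618 nm; 0% = plate median of compound wells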
PRMT1 confirm – PRMT1 (human) inhibition, FP confirmation; actives 42% (n = 3,300); recombinant His-PRMT1, activity-based probe fluorescence polarization; inhibition, % at 2.79 µM; shares compounds with PRMT1 inh; AID 687036;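 active means mean inhibition across replicates above the hit cutoff derived for the earlier primary screen, cut at about 22% in these data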
* = called active by the depositor; i = inactive; nt = not tested or not shown.

SMILES	HTRA1 inhibitor	PRMT1 inh	rCAG binder	DAGLB inh	ABHD4 inh	LEDGF integ inh	PRMT1 confirm
Cc1ccc(NC(=O)NNC(=O)c2cc3ccccc3cc2O)c(C)c1	35.1	-1.0	30.6	2.8	17.8	1.5	nt
CCN(C(=O)CSc1nccn1C)c1cccc2ccccc12	-2.1	-0.8	0.3	-1.9	6.0	3.2	nt
Cc1ccc(S(=O)(=O)CCC(=O)OCC(=O)N2c3ccccc3NC(=O)C2(C)C)cc1	1.6	4.0	0.7	1.7	3.2	-6.3	nt
Cc1ccc(N2C(=O)C3C4C=CC(CNC(=S)Nc5ccc(Cl)cc5)(O4)C3C2=O)cc1 (configuration not stated)	-37.7	84.8*	6.4	1.1	-2.2	-1.0	28.7*
CC(NC(=O)COC(=O)c1cc(Cl)nc(Cl)c1)c1ccccc1 (configuration not stated)	-11.0	-4.3	-1.4	0.8	-3.4	4.5	nt
CC(C)C(NC(=O)C1CCCCC1)C(=O)NCCc1ccccc1 (configuration not stated)	6.3	24.9*	-0.5	-2.1	0.1	-1.4	-1.1
Cc1ccc2c(c1)[C@H]1[C@H](CO2)[C@H](c2ccccc2)[C@]2(C)C(=O)N(Cc3ccc(F)cc3)CC(=O)N12	-30.3	38.2*	-166.9	-16.2	-11.2	-0.6	10.8
S=c1[nH]nc(COc2cccc(Cl)c2)n1Cc1ccccc1	-8.1	7.5	13.7	8.1	-6.7	0.9	nt
CCOc1ccc(CNc2ccc(N3CCN(Cc4ccccc4)CC3)cc2)cc1	24.5	-0.6	-6.2	-6.2	14.2	4.4	nt
Cc1ccc(/C=c2\sc3n(c2=O)CN(c2ccc(Br)cc2)CN=3)o1	1.4	36.5*	6.2	-3.0	22.5	2.4	5.4
COc1cccc(-n2c(=S)sc3c(=O)n(-c4ccccc4OC)c(=S)[nH]c32)c1	-14.5	82.3*	6.7	-2.4	-1.1	5.1	20.5
C1=C(c2ccc(-c3ccccc3)cc2)Nc2ncnn2C1c1ccco1 (configuration not stated)	-13.7	38.6*	-10.1	-97.2	-7.5	9.6	21.8*
CCOC(=O)C1CCCN(Cc2ccc(OCc3ccccc3)cc2)C1 (configuration not stated)	-0.8	0.7	-9.2	-5.7	14.7	-2.9	nt
O=C(CSc1oc(-c2ccco2)nc1S(=O)(=O)c1ccc(F)cc1)NCC1CCCO1 (configuration not stated)	3.4	45.5*	22.5	0.8	5.7	10.7	6.7
N#CC1=C(N)NC(=S)C(C(N)=O)C1c1ccc(Cl)cc1Cl (configuration not stated)	-1.1	72.5*	0.5	2.4	0.7	0.6	34.3*
Cc1ccc(S(=O)(=O)n2cc(C=O)c3ccccc32)cc1	-42.4	-7.3	4.8	-4.7	-9.5	1.5	nt
O=[N+]([O-])c1ccc(-c2csc3[n+]2CCS3)cc1	-1.8	46.9*	9.9	0.5	9.2	2.1	3.0
Cc1nc(Nc2ccc(S(N)(=O)=O)cc2)sc1-c1ccccc1	4.3	0.4	18.1	3.0	-4.5	1.6	nt
Cc1cccc(NC(=O)NNS(=O)(=O)c2ccc(F)cc2)c1	3.4	-1.4	1.7	-3.6	-1.5	-4.3	nt
Cc1ccc(N2C(=O)CS(=O)C(c3ccccc3)C2=O)cc1C (configuration not stated)	-15.5	90.4*	3.4	1.5	3.2	-2.3	89.9*
CCN1CC=C2C(C#N)=C(N)C(C#N)(C#N)C(CCc3ccccc3)C2C1 (configuration not stated)	28.0	49.1*	-23.9	-0.4	34.1*	2.0	25.1*
NC(=O)SCC(=O)Nc1ccc(Cl)cc1	5.2	65.2*	5.7	-27.9	-20.8	1.7	87.6*
Cc1cccn2c(=O)c3cc(C#N)c(=NC(=O)c4ccncc4)n(CCCOC(C)C)c3nc12	-0.1	25.8*	1.5	0.7	0.8	-2.6	2.4
Cc1ccc2cccc(OC(=O)/C=C\c3ccccc3)c2n1	-2.0	-4.7	-4.5	-4.8	0.8	2.8	nt
Cc1cc(C)cc(-n2nnn(C3C/C(=N/NC(N)=S)C4OCC3O4)c2=S)c1 (configuration not stated)	-2.3	25.6*	5.4	2.5	3.9	1.7	5.1
SMILES	HTRA1 inhibitor	PRMT1 inh	rCAG binder	DAGLB inh	ABHD4 inh	LEDGF integ inh	PRMT1 confirm
NC(=O)SCC(=O)Nc1ccc(Cl)c(Cl)c1	-5.4	49.2*	6.9	-33.1	-8.6	1.4	94.1*
COc1ccc(S(=O)(=O)N2CCOC2CNC(=O)C(=O)NCCc2ccc(OC)c(OC)c2)cc1C (configuration not stated)	-5.7	0.2	3.8	3.2	2.6	-1.2	nt
NC(=O)C1CCN(C2CC(=O)N(c3ccc(F)c(Cl)c3)C2=O)CC1 (configuration not stated)	2.9	29.9*	-1.2	-0.6	5.6	-0.8	9.2
COC(=O)c1ccc(CN2CCCC(C(=O)Nc3cccc(-n4cccn4)c3)C2)cc1 (configuration not stated)	-13.2	-2.0	-2.5	-3.6	-2.4	-4.4	nt
O=C(O)c1cccc(NC(=O)c2cccc(S(=O)(=O)Nc3cccc([N+](=O)[O-])c3)c2)c1	-0.9	3.8	11.5	3.3	-9.4	-0.2	nt
Cc1ccc(C(=S)N2CCN(Cc3ccccc3)CC2)s1	-8.1	42.1*	-7.7	-5.3	-1.7	-3.4	52.9*
CSc1sc(-c2nnc(SCC(=O)Nc3ccccc3)n2C)c2c1C=CCC2	nt	2.6	-1.8	nt	-1.9	-9.2	nt
O=C(O)CCCC(=O)Nc1ccc(OCc2nc3ccccc3s2)cc1	1.5	25.6*	4.0	-4.5	-2.0	-5.0	7.2
Cc1ccccc1N1CC(C(=O)N2CC(C)CC(C)C2)CC1=O (configuration not stated)	7.5	-0.7	-5.2	5.1	-2.5	3.1	nt
CC(c1ccccc1)C1CC(=O)N(Cc2ccccc2)C1=O (configuration not stated)	-4.2	-2.3	-4.6	-1.6	-2.6	-2.0	nt
CC(=O)Nc1ccc(SC[C@H](CC(C)C)N2CCN(CCc3ccccc3)CCC2=O)cc1	-4.6	40.2*	-1.8	-0.1	-2.6	2.2	40.2*
Cc1ccc2c(c1)CCCN2C(=O)c1cc(C)c(C)s1	-14.5	0.0	-6.5	-6.9	1.3	-1.6	nt
O=C(Nc1ccnn1C1CCN(C(=O)c2c(F)cccc2F)CC1)C1CC1	-1.4	1.5	-2.0	-1.4	1.9	-2.6	nt
CC(C)(C)OC(=O)NCCCCCc1nnc(SCc2ccccc2)o1	1.8	81.3*	-11.4	-7.9	3.6	-4.6	0.3
COC(=O)C1CCN(C2CC(=O)N(c3cc(C)cc(C)c3)C2=O)CC1 (configuration not stated)	6.1	56.8*	-4.9	-2.0	4.3	0.3	-2.4
COc1cccc(/C=N/Nc2cc(Cl)nc(C)n2)c1O	19.2	-0.1	-0.7	-0.6	2.0	1.6	nt
